# Bioassay records as filed in PubChem.
# PGE2 EP2 inh: EP2 receptor (human) inhibition. P43116. C6 glioma cells expressing human EP2, cAMP TR-FRET; cells stimulated with saturating PGE2. inhibition, % at 25 µM. 260,000 tested, 0.52% active;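 active means percent inhibition above 40 after rounding to a whole number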;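 further: rat C6 glioma host cells with rolipram phosphodiesterase inhibitor present; the protocol text gives 20 µM as final concentration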
# Target sequence (P43116 whole entry, looked up): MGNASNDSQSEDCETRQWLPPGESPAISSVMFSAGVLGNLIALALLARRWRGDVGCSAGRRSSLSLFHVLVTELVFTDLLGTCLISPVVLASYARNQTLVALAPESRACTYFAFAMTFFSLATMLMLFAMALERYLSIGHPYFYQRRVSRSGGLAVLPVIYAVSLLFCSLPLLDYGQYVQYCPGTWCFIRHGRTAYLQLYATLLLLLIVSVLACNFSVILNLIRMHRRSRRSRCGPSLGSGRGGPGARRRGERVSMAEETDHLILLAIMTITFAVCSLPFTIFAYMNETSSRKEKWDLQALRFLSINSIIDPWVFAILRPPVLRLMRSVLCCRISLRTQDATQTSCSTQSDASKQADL
# Dynein transport: dynein cargo transport inhibition; 3617.4 mouse cells, GR-EGFP nuclear translocation imaging; test concentration mostly 20 µM; stimulated with dexamethasone, 1 µM; stronger effect = lower value; z-score, hits read low; 220,000 tested, 0.47% active; AID 1381;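 active means plate z-score of nuclear minus cytoplasmic receptor signal below a set negative limit, without overly bright fluorescence or cell loss, cut at about -3.5 in these data, passing the limit was not always enough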;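 further: z-score of nuclear minus cytoplasmic ring GR-EGFP intensity difference per well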
#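 Buffer or medium: tetracycline-free induction medium containing charcoal-stripped FBS / Reagent: dexamethasone agonist, 1.0 µM final, for 30 min / Technique: automated 10x imaging of fixed Hoechst-stained cells / Times: induction 48 h, compound 1 h, agonist 30 min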
# EP2 mod: modulates human prostaglandin E2 receptor EP2 signaling | P43116 | EP2-expressing cells, cAMP HTRF FRET, PGE2 co-stimulation | induction, % at 25 µM | 260,000 tested, 0.83% active;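 active means compounds whose cAMP rise, as percent of the full-agonist control response, exceeds 60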;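 further: rat C6 glioma line stably carrying human EP2 under a CMV promoter; the protocol text gives 20 µM as final concentration; 100% = response of wells given 1 µM PGE2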
# Hsp70 activator: switches on Hsp70 transcription | 200,000 tested, 0.04% active | AID 1203 | activation, % at 10 µM | HeLa Hsp70 promoter luciferase reporter, luminescence; scaled: vehicle 0, proteasome-inhibitor control 100%;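 active means activation above the mean across all tested compounds plus 3 SD, cutoff set per campaign, cut at about 5.5% in these data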;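 further: 100% = MG132 at 30 µM as the positive control and 0% = DMSO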
# EP2 cAMP induct: human EP2 receptor cAMP induction, negative in counter-screens | shares compounds with EP2 mod | C6 glioma EP2 cells, cAMP HTRF induction; plus low (about EC15) PGE2 agonist | calls only at 20 µM (by protocol) | 1,300 tested, 47% active | AID 1080;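 active means cAMP induction above 50% in the main assay while under 30% in all four parallel counter assays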;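 further: rat C6 glioma cells stably expressing human EP2 receptor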
# Starred values were filed as active, the others as inactive; i = inactive; . = no result shown; + = active, no number. Shown are actives, neighbours in structure and some others; about 1.7% of the full set was active somewhere.
SMILES,PGE2 EP2 inh,Dynein transport,EP2 mod,Hsp70 activator,EP2 cAMP induct
NS(=O)(=O)c1ccc(-c2ccc(/C=C3\C(=O)Nc4cc(Cl)ccc43)o2)cc1,7.2,-0.675,-44.1,-0.1,.
Cc1ccc(Nc2nc(CSc3nnc(-c4ccccc4C)n3C)cs2)cc1,4.2,0.344,70.8*,-0.3,+
Cc1cccc(Oc2nc(-c3ccccc3)cc(C)c2S(C)(=O)=O)c1C,15.8,-1.43,72.0*,-0.4,+
CCOc1ccccc1-c1nc2c(C(C)(C)C)nn(C)c2c(=O)[nH]1,15.4,-0.627,84.1*,-0.3,+
Cn1c(=O)c2c(SCc3cccnc3)nc(CC(C)(C)C)nc2n(C)c1=O,6.3,0.0104,58.8,-0.1,+
Cc1nnc(NC(=O)CSc2nnc(COc3cccc(C)c3C)n2Cc2ccco2)s1,10.6,.,-6.6,.,.
Cc1cc(C)n(-c2cc(-c3ccccc3)nc(C)n2)n1,13.2,0.908,68.9*,0.0,i
Fc1ccc(Sc2nc(-c3ccccc3)nnc2C(F)(F)F)cc1,9.4,-2.13,65.2*,0.0,i
CSc1nnc(-c2ccc(F)cc2)o1,20.5,0.207,72.0*,0.1,i
Cc1ccc(NC(=O)Cn2sc3nc(C)cc(C)c3c2=O)c(Cl)c1,8.7,-0.984,-27.3,.,.
CN(C)CCCNC(=O)C(=O)Nc1nc(C23CC4CC(CC(C4)C2)C3)cs1,14.2,.,-76.1,.,.
CC(=O)c1sc2nc(-c3ccc(C)cc3)c3c(c2c1N)CCCC3,18.0,0.133,72.1*,-0.3,+
CCCc1cc(=O)n2[nH]c(NCc3cccs3)nc2n1,-0.6,0.205,71.3*,0.3,i
N#Cc1c(N)nc2c3c(sc(=N)c2c1N)NC(=O)CC3c1c(F)cccc1Cl (configuration not stated),8.4,0.915,67.8*,-0.3,+
O=C1c2ccccc2C(=O)N1Nc1ccccc1,.,0.452,14.9,0.0,.
S=C(Nc1ccccc1Cl)N(Cc1ccccc1)Cc1ccccn1,2.8,-0.632,75.5*,-0.2,+
Cc1nc(-c2cc3ccccc3[nH]c2=O)no1,8.2,.,-14.4,.,.
CC1(C)CC(C(CCN(Cc2ccccc2)C(=O)c2ccco2)c2ccc(F)cc2)CCO1 (configuration not stated),1.7,-0.386,42.1,-0.4,.
Cc1cc(SCC(=O)Nc2cccnc2Cl)nc2ccccc12,4.4,1.31,66.7*,0.2,i
Cc1ccc(Nc2nc(CSc3nnc(-c4ccccc4)n3C)cs2)cc1,7.7,-0.414,18.5,-0.1,.
Cc1ccccc1OCCN1CCN(Cc2cn(CC(N)=O)c3ccccc23)CC1,9.5,.,-58.0,.,.
Cc1nc2sccn2c1CN(CCCn1ccnc1)Cc1ccccc1Cl,7.0,.,-4.7,.,.
Cn1c(=O)c2c(nc(SCC(=O)c3cccs3)n2Cc2ccc(F)cc2)n(C)c1=O,32.9,-0.478,75.0*,-0.2,i
O=C(c1ccc(Br)o1)N(Cc1ccccc1)Cc1ccccc1,.,0.271,54.3,-0.3,+
CCOC(=O)Cc1csc(NC(NC(=O)CC)(C(F)(F)F)C(F)(F)F)n1,9.8,-0.118,65.2*,0.0,i
SMILES,PGE2 EP2 inh,Dynein transport,EP2 mod,Hsp70 activator,EP2 cAMP induct
CCOC(=O)c1c(C)[nH]c(C=O)c1Cc1cccc(Cl)c1,6.7,-0.61,68.9*,-0.2,i
CSc1ncc(C(=O)NC2(c3cccc(F)c3)CCCC2)cn1,-0.2,.,-9.1,.,.
COc1ccc(N=c2oc3c(OC)cccc3cc2C(=O)Nc2ccc(C)cn2)cc1OC,7.9,.,-5.6,.,.
Brc1cccc(-c2nnc(SCc3ccon3)n2-c2ccccc2)c1,4.8,-0.827,52.4,-0.3,i
O=S(=O)(c1ccc(F)cc1)c1snnc1-c1ccccc1,-1.0,-3.08,68.7*,0.1,+
Fc1ccc(Oc2nc(-c3ccccc3)nnc2C(F)(F)F)cc1,11.4,-1.95,68.7*,-0.3,+
Cc1cc(Oc2ccccc2F)nc(NCc2ccccc2)n1,.,-0.754,65.8*,0.1,+
CC(C)c1cc(=O)oc2c3c4c(cc12)CCCN4CCC3,3.3,0.662,53.6,-0.4,+
COC1CCCC(C(=O)N2CCC(Cn3nc(-c4cccs4)ccc3=O)CC2)C1 (configuration not stated),.,.,-21.9,.,.
Cc1cc(C(=O)CSc2nc3ccccc3c(=O)n2C)c(C)n1Cc1ccc2c(c1)OCO2,7.8,-0.509,73.6*,-0.2,i
COc1ccc(-c2nnc3n2N=C(C)CS3)cc1,5.7,0.293,5.7,0.0,.
O=C(CSc1ncccc1-c1nc2ccccc2[nH]1)Nc1ccccc1F,17.9,.,-28.8,.,.
O=C(CCSc1nc(-c2ccc3c(c2)OCO3)cc(C(F)(F)F)n1)NCc1ccc(F)cc1,25.5,.,-105.5,.,.
CCOc1cc(/C=N/O)ccc1OCc1ccc([N+](=O)[O-])cc1,6.6,-0.689,-30.1,-0.3,.
C=CCc1cccc(C=Nc2cc(Br)ccc2O)c1O,6.2,-0.865,66.8*,-0.3,+
O=C1CC(O)(c2ccccc2)C(c2ccccc2)=C1c1ccccc1 (configuration not stated),10.4,0.492,76.1*,0.0,+
O=C(/C=C/c1cccc(Br)c1)c1ccc2c(c1)OCCO2,7.4,.,-31.8,.,.
Cc1cc(C)c(S(=O)(=O)c2ccccc2)c(OC(=O)c2c(Cl)cc(Cl)cc2Cl)n1,16.0,0.268,75.7*,0.0,+
CCOC(=O)Cc1csc(NC(=O)CSc2nc3ccccc3cc2CC)n1,7.0,.,-21.7,.,.
C/C(Cl)=C\CSc1nc2c(c(=O)[nH]c(=O)n2C)n1Cc1cccc(C)c1,13.6,.,86.5*,.,.
COc1ccc(C2(NC(=O)Cc3n[nH]c(=O)c4ccccc34)CCCCC2)cc1,.,.,-35.1,.,.
COC(=O)CC1C(C)(C)C(OC(C)=O)[C@@H]2[C@@H](OC(C)=O)[C@]34O[C@@]2(O)[C@]1(C)C3CC[C@]1(C)C4=CC(=O)O[C@H]1c1ccoc1 (some centres not stated),9.2,.,53.2,.,i
CC(=O)Oc1ccc2ccccc2c1C(NC(=O)Cc1ccccc1)c1ccccc1 (configuration not stated),2.8,0.354,65.0*,0.1,i
COC(=O)c1nc(NC(=O)C(C)(C)C)n[nH]1,16.3,-1.58,66.2*,-0.2,i
Cc1nc2ccc(NS(=O)(=O)c3ccc4ccccc4c3)cc2s1,12.1,.,-100.7,.,.
SMILES,PGE2 EP2 inh,Dynein transport,EP2 mod,Hsp70 activator,EP2 cAMP induct
O=C(Nc1cccc2cccnc12)c1ccc(Br)o1,6.9,-0.159,68.8*,-0.2,i
O=C(NCCc1ccc(F)cc1)C(=O)NCc1ccco1,11.8,.,-39.3,.,.
S=c1[nH]cc(-c2ccccc2)n1-c1ccccc1,11.3,-0.0775,74.9*,-0.2,i
N#CC1=C(N)Oc2[nH]c(=O)[nH]c(=O)c2C1c1ccc(Cl)cc1Cl (configuration not stated),6.5,.,-22.9,.,.
S=c1[nH]nc(COc2ccccc2)n1Cc1ccccc1,6.7,-0.3,6.6,0.0,.
CC(=O)c1nn(-c2ccc(Br)cc2)cc1C(=O)c1ccccc1,1.4,-0.251,26.0,-0.2,.
CN(C(=O)COc1ccc2ccccc2c1)C1CCS(=O)(=O)C1 (configuration not stated),6.0,.,-19.6,.,.
CCC(CC)C(=O)Nc1nnc(C(C)C)s1,9.0,.,13.6,.,.
O=C(Oc1ccc(-c2nccc(-c3ccccn3)n2)cc1)c1cccc(C(F)(F)F)c1,14.1,0.582,67.5*,-0.3,i
